From publication PMC2633472 (European journal of pharmacology, 2008)
“Also recorded” adds a separate entry of the source.

Tests used:
Sprague-Dawley rats [1] = test: MCH-induced food intake in satiated rats; assay type: in vivo, rat; details: 2 nmole i.c.v.
Summary of the method: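 Cannulated male Sprague-Dawley rats were kept in wire-bottom cages >3 weeks and screened by drinking >5 ml/1 h after 50 ng angiotensin II. Satiated rats got 10 μl i.c.v. over 2 min at 7–8 a.m.: aCSF, MCH 2 nmole, or MCH plus test compound (1 or 5 nmole). Vehicles were DMSO-matched (up to 5% v/v). Food came 10 min later; cumulative intake over 4 h; ANOVA/Bonferroni.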

Sprague-Dawley rats [2] = test: Conditioned taste aversion test; assay type: in vivo, rat
Dopamine D1 = Dopamine D1 (Homo sapiens, UniProt P21728); test: Radioligand displacement; assay type: binding
Opiate μ (OP3, MOP) = Opiate μ (OP3, MOP) (Homo sapiens, UniProt P35372); test: Radioligand displacement; assay type: binding
NPY2R = NPY2R (Homo sapiens, UniProt P49146); test: Selectivity FLIPR activity assay; assay type: cell-based
Summary of the method: (§1)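 Calcium FLIPR format: receptor-expressing cells were loaded 1 h at 37°C with fluo-4 in Hanks' balanced salt solution plus 20 mM HEPES (pH 7.4). Receptor activation was then measured as intracellular Ca2+ fluorescence in the presence of increasing test compound concentrations. The top concentration reported was 10 uM.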

Prostanoid EP4 = Prostanoid EP4 (Homo sapiens, UniProt P35408); test: Radioligand displacement; assay type: binding
Muscarinic M2 = Muscarinic M2 (Homo sapiens, UniProt P08172); test: Radioligand displacement; assay type: binding
Opiate κ (KOR) = Opiate κ (KOR) (Homo sapiens, UniProt P41145); test: Selectivity FLIPR activity assay; assay type: cell-based
Summary of the method: as §1

[3] = target: Transporter, Norepinephrine (NET) (Homo sapiens, UniProt P23975); test: Radioligand displacement; assay type: binding
Muscarinic M3 = Muscarinic M3 (Homo sapiens, UniProt P20309); test: Radioligand displacement; assay type: binding
MCH2R = MCH2R (Homo sapiens, UniProt Q969V1); test: Selectivity FLIPR activity assay; assay type: cell-based
Summary of the method: as §1

GPR10 = GPR10 (Homo sapiens, UniProt P49683); test: Selectivity FLIPR activity assay; assay type: cell-based
Summary of the method: as §1

Dopamine D2s = Dopamine D2s (Homo sapiens, UniProt P14416); test: Radioligand displacement; assay type: binding
Phorobol Ester = test: Radioligand displacement; details: read-out: BINDING Phorobol Ester; displacement of specific radioactive ligand
Rolipram = test: Radioligand displacement; details: read-out: BINDING Rolipram; displacement of specific radioactive ligand
Adenosine A2A = Adenosine A2A (Homo sapiens, UniProt P29274); test: Radioligand displacement; assay type: binding
Adrenergic β1/β2 = test: Radioligand displacement; details: read-out: BINDING Adrenergic β1/β2; displacement of specific radioactive ligand
GPR103 = GPR103 (Homo sapiens, UniProt Q96P65); test: Radioligand displacement; assay type: binding
Adenosine A1 = Adenosine A1 (Homo sapiens, UniProt P30542); test: Radioligand displacement; assay type: binding
rat MCH1 receptor [4] = target: T1, rat MCH1 receptor (Rattus norvegicus, UniProt P97639); assay type: binding
[5] = target: Nicotinic Acetylcholine α1, Bungarotoxin (Homo sapiens, UniProt P02708+P07510+Q07001); test: biochemical; assay type: binding
Sprague-Dawley rats [6] = test: Spontaneous locomotor activity; assay type: in vivo, rat
Summary of the method: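 Cannulated male Sprague-Dawley rats were acclimatized 60 min to a novel home cage, removed, given vehicle or 5 nmole test compound i.c.v., and returned at once. An infrared beam monitor (4 × 8 frame) recorded 60 min. Beam breaks changing location counted as ambulatory; all others as non-ambulatory fine movement. n=10.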

Orexin 1R = Orexin 1R (Homo sapiens, UniProt O43613); test: Selectivity FLIPR activity assay; assay type: cell-based
Summary of the method: as §1

rat MCH1 receptor [7] = target: T1, rat MCH1 receptor; test: MCH-induced Ca2+ mobilization; assay type: cell-based
hERG channel = hERG channel (Homo sapiens, UniProt Q12809); test: in vitro hERG electrophysiology assay; assay type: cell-based
[8] = Pharmacokinetics in rats after intravenous administration; assay type: in vivo; details: rat, plasma, 5 mg/kg
Histamine H1 = Histamine H1 (Homo sapiens, UniProt P35367); test: Radioligand displacement; assay type: binding

T1 sequence (P97639 whole entry): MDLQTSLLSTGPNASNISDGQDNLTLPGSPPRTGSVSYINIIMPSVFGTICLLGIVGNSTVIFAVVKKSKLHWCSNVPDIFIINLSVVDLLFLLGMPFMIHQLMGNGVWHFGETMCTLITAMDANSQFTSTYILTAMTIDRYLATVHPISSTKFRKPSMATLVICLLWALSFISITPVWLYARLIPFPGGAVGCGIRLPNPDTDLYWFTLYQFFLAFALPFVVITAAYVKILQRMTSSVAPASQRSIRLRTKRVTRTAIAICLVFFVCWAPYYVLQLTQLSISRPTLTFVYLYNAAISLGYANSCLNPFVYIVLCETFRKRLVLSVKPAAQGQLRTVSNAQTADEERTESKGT
Chain of hERG channel (Q12809 whole entry): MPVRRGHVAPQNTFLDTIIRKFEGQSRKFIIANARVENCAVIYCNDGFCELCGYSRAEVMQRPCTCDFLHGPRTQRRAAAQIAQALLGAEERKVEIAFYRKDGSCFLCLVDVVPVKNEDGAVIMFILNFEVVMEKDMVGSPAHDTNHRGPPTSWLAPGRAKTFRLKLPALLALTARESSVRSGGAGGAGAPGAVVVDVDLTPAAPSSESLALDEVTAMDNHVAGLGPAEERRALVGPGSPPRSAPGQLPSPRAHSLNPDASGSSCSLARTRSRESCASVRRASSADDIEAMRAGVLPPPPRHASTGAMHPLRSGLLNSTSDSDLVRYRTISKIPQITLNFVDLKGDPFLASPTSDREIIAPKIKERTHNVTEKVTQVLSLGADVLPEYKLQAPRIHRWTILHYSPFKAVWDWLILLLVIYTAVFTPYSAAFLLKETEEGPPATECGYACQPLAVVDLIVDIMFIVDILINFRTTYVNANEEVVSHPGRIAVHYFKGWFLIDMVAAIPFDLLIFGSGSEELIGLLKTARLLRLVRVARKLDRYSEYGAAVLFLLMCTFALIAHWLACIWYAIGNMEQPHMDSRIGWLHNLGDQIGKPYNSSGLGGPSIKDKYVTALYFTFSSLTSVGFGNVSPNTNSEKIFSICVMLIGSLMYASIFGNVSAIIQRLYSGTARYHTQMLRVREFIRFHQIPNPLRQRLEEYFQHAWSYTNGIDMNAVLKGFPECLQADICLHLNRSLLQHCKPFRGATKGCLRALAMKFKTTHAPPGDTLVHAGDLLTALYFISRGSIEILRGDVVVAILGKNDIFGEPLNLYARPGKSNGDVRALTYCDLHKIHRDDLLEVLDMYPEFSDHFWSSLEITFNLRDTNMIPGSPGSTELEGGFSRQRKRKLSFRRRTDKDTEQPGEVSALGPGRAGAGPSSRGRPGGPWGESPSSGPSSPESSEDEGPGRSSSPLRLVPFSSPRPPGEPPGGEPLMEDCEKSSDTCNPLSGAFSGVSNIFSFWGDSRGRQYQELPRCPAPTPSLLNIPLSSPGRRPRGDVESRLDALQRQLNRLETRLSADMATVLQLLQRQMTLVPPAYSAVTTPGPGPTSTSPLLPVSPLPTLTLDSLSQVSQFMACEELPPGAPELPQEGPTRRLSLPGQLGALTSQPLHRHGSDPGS
Chain of Dopamine D1 (P21728 whole entry): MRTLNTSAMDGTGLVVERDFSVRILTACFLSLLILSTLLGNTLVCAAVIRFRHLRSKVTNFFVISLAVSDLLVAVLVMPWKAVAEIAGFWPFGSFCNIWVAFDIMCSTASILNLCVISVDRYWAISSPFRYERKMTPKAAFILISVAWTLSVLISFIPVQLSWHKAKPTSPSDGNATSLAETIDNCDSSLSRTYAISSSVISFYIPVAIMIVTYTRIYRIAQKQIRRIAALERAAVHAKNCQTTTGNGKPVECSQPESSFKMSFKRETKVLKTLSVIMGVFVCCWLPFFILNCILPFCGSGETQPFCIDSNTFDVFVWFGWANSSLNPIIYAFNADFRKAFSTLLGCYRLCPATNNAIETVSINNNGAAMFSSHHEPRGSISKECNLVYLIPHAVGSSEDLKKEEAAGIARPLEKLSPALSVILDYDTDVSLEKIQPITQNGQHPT
Chain of Opiate μ (OP3, MOP) (P35372 whole entry): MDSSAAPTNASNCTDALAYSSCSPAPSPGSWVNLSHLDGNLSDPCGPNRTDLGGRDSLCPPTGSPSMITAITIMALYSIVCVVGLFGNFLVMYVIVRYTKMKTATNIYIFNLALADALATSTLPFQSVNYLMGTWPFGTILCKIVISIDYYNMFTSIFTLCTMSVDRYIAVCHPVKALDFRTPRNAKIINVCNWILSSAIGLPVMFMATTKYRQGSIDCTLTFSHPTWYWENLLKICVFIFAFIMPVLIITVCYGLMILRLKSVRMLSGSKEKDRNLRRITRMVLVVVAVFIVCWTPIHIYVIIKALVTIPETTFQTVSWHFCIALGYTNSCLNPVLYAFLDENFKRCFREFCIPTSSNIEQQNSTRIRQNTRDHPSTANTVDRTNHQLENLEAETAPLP
Chain of Opiate κ (KOR) (P41145 whole entry): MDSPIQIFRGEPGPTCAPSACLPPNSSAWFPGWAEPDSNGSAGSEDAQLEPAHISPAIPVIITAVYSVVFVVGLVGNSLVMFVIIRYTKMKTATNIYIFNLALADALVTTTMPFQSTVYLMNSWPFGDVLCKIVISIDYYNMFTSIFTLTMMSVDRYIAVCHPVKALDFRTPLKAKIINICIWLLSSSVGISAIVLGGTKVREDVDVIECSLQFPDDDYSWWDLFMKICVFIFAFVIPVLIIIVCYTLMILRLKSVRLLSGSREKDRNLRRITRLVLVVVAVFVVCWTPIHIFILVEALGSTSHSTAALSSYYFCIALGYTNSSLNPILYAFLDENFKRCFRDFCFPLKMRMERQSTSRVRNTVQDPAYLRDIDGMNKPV
Chain of GPR103 (Q96P65 whole entry, species assumed): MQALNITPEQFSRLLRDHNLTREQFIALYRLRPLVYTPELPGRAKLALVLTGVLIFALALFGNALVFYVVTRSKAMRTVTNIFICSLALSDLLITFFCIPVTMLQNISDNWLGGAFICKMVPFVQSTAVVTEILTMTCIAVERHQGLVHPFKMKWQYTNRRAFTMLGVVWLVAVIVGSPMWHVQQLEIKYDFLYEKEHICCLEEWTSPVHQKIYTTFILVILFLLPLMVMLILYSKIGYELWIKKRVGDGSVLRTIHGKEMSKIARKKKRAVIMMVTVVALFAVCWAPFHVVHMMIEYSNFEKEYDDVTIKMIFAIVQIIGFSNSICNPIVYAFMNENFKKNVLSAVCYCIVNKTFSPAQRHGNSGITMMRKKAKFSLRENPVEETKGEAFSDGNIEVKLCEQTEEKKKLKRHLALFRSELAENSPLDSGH
Chain of MCH2R (Q969V1 whole entry): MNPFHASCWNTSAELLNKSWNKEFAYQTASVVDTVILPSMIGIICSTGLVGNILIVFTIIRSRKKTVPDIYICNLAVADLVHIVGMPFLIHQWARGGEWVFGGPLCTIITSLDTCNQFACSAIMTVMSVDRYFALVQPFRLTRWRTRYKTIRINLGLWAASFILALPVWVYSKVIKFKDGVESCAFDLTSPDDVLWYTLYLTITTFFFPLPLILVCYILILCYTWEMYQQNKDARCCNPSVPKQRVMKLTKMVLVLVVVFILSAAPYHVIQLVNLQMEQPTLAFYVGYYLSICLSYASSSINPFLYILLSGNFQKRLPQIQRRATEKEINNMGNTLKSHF
Chain of Dopamine D2s (P14416 1-414 isoform P14416-2): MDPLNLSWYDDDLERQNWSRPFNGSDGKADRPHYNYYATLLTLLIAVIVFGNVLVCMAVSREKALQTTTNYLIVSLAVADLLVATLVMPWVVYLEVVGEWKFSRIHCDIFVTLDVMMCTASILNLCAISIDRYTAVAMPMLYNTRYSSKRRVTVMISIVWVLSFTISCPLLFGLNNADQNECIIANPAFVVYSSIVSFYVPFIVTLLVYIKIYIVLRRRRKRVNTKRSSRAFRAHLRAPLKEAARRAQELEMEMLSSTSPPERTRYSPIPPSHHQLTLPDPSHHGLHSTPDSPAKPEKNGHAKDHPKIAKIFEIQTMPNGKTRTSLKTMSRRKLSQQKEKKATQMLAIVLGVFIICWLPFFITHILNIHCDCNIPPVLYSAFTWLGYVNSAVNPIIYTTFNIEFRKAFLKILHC
Chain of Muscarinic M3 (P20309 whole entry): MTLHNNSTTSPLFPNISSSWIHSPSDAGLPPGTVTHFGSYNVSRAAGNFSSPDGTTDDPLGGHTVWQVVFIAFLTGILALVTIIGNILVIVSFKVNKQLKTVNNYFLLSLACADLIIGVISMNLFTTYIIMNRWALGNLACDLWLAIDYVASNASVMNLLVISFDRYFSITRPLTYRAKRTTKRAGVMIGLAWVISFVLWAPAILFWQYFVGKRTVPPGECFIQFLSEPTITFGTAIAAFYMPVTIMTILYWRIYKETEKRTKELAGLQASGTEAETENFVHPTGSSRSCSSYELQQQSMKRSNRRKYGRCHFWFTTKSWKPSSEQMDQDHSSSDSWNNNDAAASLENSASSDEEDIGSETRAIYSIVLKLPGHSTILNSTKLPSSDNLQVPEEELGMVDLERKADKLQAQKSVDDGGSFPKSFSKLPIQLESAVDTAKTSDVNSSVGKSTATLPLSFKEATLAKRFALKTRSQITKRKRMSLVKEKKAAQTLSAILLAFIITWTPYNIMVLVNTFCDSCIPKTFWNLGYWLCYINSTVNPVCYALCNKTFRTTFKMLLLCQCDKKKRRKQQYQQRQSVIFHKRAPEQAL
Chain of NPY2R (P49146 whole entry, species assumed): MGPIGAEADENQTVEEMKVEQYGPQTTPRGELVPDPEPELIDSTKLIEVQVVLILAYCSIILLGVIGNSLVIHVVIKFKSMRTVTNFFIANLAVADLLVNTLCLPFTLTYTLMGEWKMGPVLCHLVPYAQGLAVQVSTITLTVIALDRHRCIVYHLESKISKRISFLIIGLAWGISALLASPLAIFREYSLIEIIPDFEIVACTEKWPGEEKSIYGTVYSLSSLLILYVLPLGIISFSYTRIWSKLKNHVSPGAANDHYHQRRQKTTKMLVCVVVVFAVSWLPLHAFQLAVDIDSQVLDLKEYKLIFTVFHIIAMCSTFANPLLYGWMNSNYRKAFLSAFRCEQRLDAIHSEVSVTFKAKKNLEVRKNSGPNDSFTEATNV

CSCC[C@@H]1NC(=O)[C@@H](NC(=O)[C@H](CCCNC(=N)N)NC(=O)[C@H](CC(C)C)NC(=O)[C@H](CCSC)NC(=O)[C@H](CC(=O)O)NC(=O)[C@H](Cc2ccccc2)NC(=O)[C@@H](N)CC(=O)O)CSSC[C@@H](C(=O)N[C@@H](Cc2c[nH]c3ccccc23)C(=O)N[C@@H](CCC(N)=O)C(=O)N[C@H](C(=O)O)C(C)C)NC(=O)[C@@H]2CCCN2C(=O)[C@H](CCCNC(=N)N)NC(=O)[C@H](Cc2ccc(O)cc2)NC(=O)[C@H](C(C)C)NC(=O)[C@H](CCCNC(=N)N)NC(=O)CNC(=O)[C@H](CC(C)C)NC1=O [MCH, Melanin-concentrating hormone]
feeding after intracerebroventricular injection (Sprague-Dawley rats [1]): induced rapid and robust feeding

[Cl-].[Li+] [LiCl, Lithium chloride, reference compound]
taste aversion effect (Sprague-Dawley rats [2]; 300 mg/kg, i.p., positive control, P<0.01 vs. vehicle group): robust taste aversion effect

C[C@@H](CNCc1ccccc1)N1C[C@H](CCCNC(=N)N)N(CCc2cccc(F)c2)C1=S [TPI 1361-17, N-(3-{(4S)-1-[(1S)-2-(benzylamino)-1-methylethyl]-3-[2-(3-fluorophenyl)ethyl]-2-thioxoimidazolidin-4-yl}propyl)guanidine]
IC50 (Dopamine D1): > 1 µM | IC50 (Opiate μ (OP3, MOP)): > 1 µM | selectivity for MCH1 receptor compared to neuropeptide Y2 (NPY2R): more than 1,000 fold | IC50 (Prostanoid EP4): > 1 µM | IC50 (Muscarinic M2): > 1 µM | selectivity for MCH1 receptor compared to kappa opioid receptors (Opiate κ (KOR)): more than 1,000 fold | IC50 [3]: > 1 µM | IC50 (Muscarinic M3): > 1 µM | selectivity for MCH1 receptor compared to human MCH2 receptor (MCH2R): more than 1,000 fold | selectivity for MCH1 receptor compared to prolactin releasing peptide receptor (GPR10): more than 1,000 fold | IC50 (Dopamine D2s): > 1 µM | IC50 (Phorobol Ester): > 1 µM | IC50 (Rolipram): > 1 µM | IC50 (Adenosine A2A): > 1 µM | IC50 (Adrenergic β1/β2): > 1 µM | IC50 (GPR103): > 1 µM | IC50 (Adenosine A1): > 1 µM | IC50 (rat MCH1 receptor [4]): 0.0318 ± 0.00866 µM | displacement of the binding of [125I] MCH (rat MCH1 receptor [4]; rat MCH1 receptor membranes): completely displaced | IC50 [5]: > 1 µM | ambulatory and non-ambulatory movements vs vehicle (Sprague-Dawley rats [6]; five nmole i.c.v., monitored for 60 minutes): no significant differences | detectable changes in movement (Sprague-Dawley rats [6]; five or one nmole i.c.v.): did not exhibit any detectable changes in movement | selectivity for MCH1 receptor compared to orexin 1R (Orexin 1R): more than 1,000 fold | pA2 (Schild regression) (rat MCH1 receptor [7]; MCH dose response curves with increasing concentrations of antagonist): 9.43 | effect on basal Ca2+ level by itself (rat MCH1 receptor [7]; compound alone, no MCH): did not change the basal Ca^2+ level | Schild regression slope (rat MCH1 receptor [7]; r^2 = 0.975): 1.085 ± 0.010 | IC50 (hERG channel): > 10 µM | activity in a hERG channel assay (hERG channel; result in words): not show activity; also recorded: no activity was detected | Tmax [8]: 4.98 min | AUC(0-inf) ([8]; AUC0-∞ (mean value), intravenous, mean): 2440 ng·h/mL | half-life ([8]; plasma elimination half-life (mean value), intravenous, mean): 2.7 h | aversive effect in taste aversion test (Sprague-Dawley rats [2]; 10 nmole, i.c.v., saccharin preference): did not result in any aversive effect | IC50 (Histamine H1): > 1 µM
